# Assay results pooled from the literature.
# Compare with care: the assays were run in different laboratories.
# P2RX7: P2X purinoceptor 7 (P2RX7, Homo sapiens, UniProt Q99572)
# 4-aminobutyrate aminotransferase, mitochondrial: 4-aminobutyrate aminotransferase, mitochondrial (Homo sapiens, UniProt P80404)
# DCAF1: DDB1- and CUL4-associated factor 1 (DCAF1, Homo sapiens, UniProt Q9Y4B6)
Structure (SMILES),target,test,conditions,measurement,result
Cc1nn(CCc2ccccc2)c2ncc(C(=O)NCc3cccnc3)c(Cl)c12,"Prolyl endopeptidase (PREP, Homo sapiens, UniProt P48147)","enzyme activity, inhibitor, fluorescence",,kinact,0.000233 s⁻¹
O=C(c1ccc(Br)cc1)N1CCC(n2cncc2-c2ccc(OS(=O)(=O)c3cccc4cnccc34)cc2)CC1,P2RX7,"ligand displacement, radioligand","1 µM, cell membranes",inhibition,> 70%
N[C@H]1CC(C(=O)O)=CC(F)(F)C1,"4-aminobutyrate aminotransferase, mitochondrial","enzyme activity, inhibitor",,kinact/KI,2 M⁻¹ s⁻¹
C[C@@H]1CN(c2ccc(-c3cc(C(=O)NCCOCCOCCOCCOCCOCCOCCNC(=O)/C=C/c4[nH]cc(C(=O)N[C@@H](CC(N)=O)c5ccc(F)c(Cl)c5)c4-c4ccc(Cl)cc4F)ccc3F)cc2NC(=O)c2ccc(F)cc2C(F)(F)F)C[C@H](C)N1C,DCAF1,"thermal stability, DSF",5.5 µM,ΔTm,5.3 °C
COc1ccccc1C(=O)/C=C/c1cn(Cc2cn(-c3ccnc4cc(Cl)ccc34)nn2)c2ccccc12,"Calcium-dependent protein kinase 1 (CDPK1, Plasmodium falciparum, UniProt P62344)","enzyme activity, inhibitor, ADP detection",5 µM,inhibition,88.3%
Cc1cc(NC(=O)c2cccc(NC(=O)/C=C/CN(C)C)c2)ccc1Nc1nccc(-c2cccnc2)n1,"Interleukin-1 receptor-associated kinase 1 (IRAK1, Homo sapiens, UniProt P51617)","binding, competition with immobilised ligand",1 µM,remaining binding,11%
CNc1ncc2c(/C=C/C(=O)N3CCC(OC)CC3)nn(Cc3cccc(C(F)(F)F)c3)c2n1,"Mitogen-activated protein kinase kinase kinase 11 (MAP3K11, Homo sapiens, UniProt Q16584)","enzyme activity, inhibitor, radiometric",1 µM,remaining activity,97%
Cc1cc([C@@H](C)Nc2ccccc2C(=O)O)c2nc(N3CCC(F)(F)CC3)c(C#N)c(=O)n2c1,"Hepatocyte growth factor receptor (MET, Homo sapiens, UniProt P08581)","binding, competition with immobilised ligand",1 µM,remaining binding,100%
C[C@@H]1CN(c2ccc(-c3cc(C(=O)NCCOCCOCCOCCOCCNC(=O)Cn4cc(-c5[nH]cc(C(=O)N[C@@H](CC(N)=O)c6ccc(F)c(Cl)c6)c5-c5ccc(Cl)cc5F)cn4)ccc3F)cc2NC(=O)c2c[nH]c(=O)cc2C(F)(F)F)C[C@H](C)N1C,DCAF1,"thermal stability, DSF",5.5 µM,ΔTm,8 °C
N[C@H]1C=C(C(=O)O)CC(F)(F)C1,"4-aminobutyrate aminotransferase, mitochondrial","enzyme activity, inhibitor",,kinact/KI,2.83 M⁻¹ s⁻¹
O=C(c1ccc(I)cc1)N1CCC(n2cncc2-c2ccc(OS(=O)(=O)c3cccc4cnccc34)cc2)CC1,P2RX7,"ligand displacement, radioligand","1 µM, cell membranes",inhibition,> 70%
COc1cc(-c2cncc3c2CN(C)Cc2cc(N4CCNCC4)ccc2-3)cc(OC)c1OC,"Hepatocyte growth factor receptor (MET, Homo sapiens, UniProt P08581, Y1230H)","enzyme activity, inhibitor",1 µM,remaining activity,86%
C=CC(=O)N1CCC(COCC(=O)N2CCN(c3nc(-c4cnc(N)nc4C(F)F)nc(N4CCOC[C@@H]4C)n3)CC2)CC1,"Ribosomal protein S6 kinase alpha-4, N-terminal kinase domain (RPS6KA4, Homo sapiens, UniProt O75676)","binding, competition with immobilised ligand",1 µM,remaining binding,93%
